The target of this data set is Multidrug resistance-associated protein 1 (Homo sapiens, UniProt P33527). The experiment in a line: Inhibition of MRP1 in human 2008/MRP1 cells assessed as potentiation of doxorubicin-induced cytotoxicity by measuring cell survival at 2 uM after 5 days by MTS assay relative to control. Type of data set: cell-based. The note with it: 120 h. In short, it runs like this: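 2008/MRP1 cells (retroviral human MRP1 transfectant; RPMI 1640, 10% FBS) at 4,000 per well, with 100 nM doxorubicin plus crude, unpurified click products in DMSO: 2 µM in the primary screen, 1 µM in the secondary. Incubated 5 days at 37 °C. MTS/PMS added for 2 h at 37 °C, absorbance read at 490 nm. % survival is relative to wells without DOX or product. Run in triplicate, at least three experiments.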
Multidrug resistance-associated protein 1, sequence (P33527 whole entry): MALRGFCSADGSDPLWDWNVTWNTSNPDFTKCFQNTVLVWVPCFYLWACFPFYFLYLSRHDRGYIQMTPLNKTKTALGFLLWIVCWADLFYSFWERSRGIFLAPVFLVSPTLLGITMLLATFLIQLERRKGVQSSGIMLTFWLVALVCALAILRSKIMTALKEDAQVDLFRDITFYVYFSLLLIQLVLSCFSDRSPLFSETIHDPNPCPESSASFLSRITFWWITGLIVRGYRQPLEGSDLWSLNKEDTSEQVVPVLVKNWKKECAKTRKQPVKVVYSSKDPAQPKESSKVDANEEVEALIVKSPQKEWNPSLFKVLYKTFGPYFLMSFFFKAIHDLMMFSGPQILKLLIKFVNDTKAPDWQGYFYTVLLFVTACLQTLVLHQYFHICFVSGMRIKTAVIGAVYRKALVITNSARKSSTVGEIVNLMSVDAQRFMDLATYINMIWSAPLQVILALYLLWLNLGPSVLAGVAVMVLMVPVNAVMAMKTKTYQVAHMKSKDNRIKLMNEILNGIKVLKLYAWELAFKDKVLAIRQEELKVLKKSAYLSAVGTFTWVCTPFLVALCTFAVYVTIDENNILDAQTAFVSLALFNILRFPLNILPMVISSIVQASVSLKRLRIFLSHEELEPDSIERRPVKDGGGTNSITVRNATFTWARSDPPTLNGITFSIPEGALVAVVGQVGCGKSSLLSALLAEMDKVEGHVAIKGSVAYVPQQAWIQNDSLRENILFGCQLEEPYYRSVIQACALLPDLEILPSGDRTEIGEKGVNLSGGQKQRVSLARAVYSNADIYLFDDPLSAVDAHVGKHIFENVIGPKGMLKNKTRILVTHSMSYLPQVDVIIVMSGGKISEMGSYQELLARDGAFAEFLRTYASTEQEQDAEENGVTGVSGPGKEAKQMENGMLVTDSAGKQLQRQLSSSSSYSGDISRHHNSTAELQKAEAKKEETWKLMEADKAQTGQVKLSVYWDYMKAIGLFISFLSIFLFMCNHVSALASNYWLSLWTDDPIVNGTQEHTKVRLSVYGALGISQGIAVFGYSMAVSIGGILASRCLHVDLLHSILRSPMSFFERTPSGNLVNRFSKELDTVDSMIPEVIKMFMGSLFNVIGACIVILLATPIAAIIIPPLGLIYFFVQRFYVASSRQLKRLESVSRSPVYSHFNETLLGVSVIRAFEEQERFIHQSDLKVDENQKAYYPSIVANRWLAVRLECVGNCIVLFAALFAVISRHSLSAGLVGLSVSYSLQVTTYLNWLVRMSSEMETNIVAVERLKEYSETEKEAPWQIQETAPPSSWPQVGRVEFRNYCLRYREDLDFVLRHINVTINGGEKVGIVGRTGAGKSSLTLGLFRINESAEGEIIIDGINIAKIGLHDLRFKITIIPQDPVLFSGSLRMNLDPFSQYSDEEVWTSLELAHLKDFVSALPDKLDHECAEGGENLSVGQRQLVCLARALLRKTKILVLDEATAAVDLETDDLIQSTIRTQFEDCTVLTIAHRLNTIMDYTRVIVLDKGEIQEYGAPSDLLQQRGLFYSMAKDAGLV

For the compound `O=c1cc(-c2ccc(OCCCc3cn(CCOCCOc4cccc(-c5oc6ccccc6c(=O)c5OCc5ccccc5)c4)nn3)cc2)oc2ccccc12`, the Survival was determined as 54%.

`Cc1ccc2oc(-c3ccc(OCCOCCOCCn4cc(CN(CCOc5ccc6c(=O)cc(-c7ccccc7)oc6c5)Cc5ccccc5)nn4)cc3)cc(=O)c2c1`: the Survival was 53%.

In the case of `Cc1ccc2oc(-c3ccc(OCCCCc4cn(CCOCCOc5ccc(-c6oc7ccccc7c(=O)c6OCc6ccccc6)cc5)nn4)cc3)cc(=O)c2c1`, the Survival amounted to 73%.

Regarding `O=c1cc(-c2ccc(OCCOCCn3cc(-c4cccc(-c5cn(CCOCCOc6ccc(-c7cc(=O)c8ccccc8o7)cc6)nn5)c4)nn3)cc2)oc2ccccc12`, the Survival stood at 79%.

`COc1cccc(COc2c(-c3ccc(OCCOCCn4cc(CCCCOc5ccc(/C=C/C(=O)c6ccc(C)cc6O)cc5)nn4)cc3)oc3ccccc3c2=O)c1`: the Survival stood at 78%.

On to `O=Cc1ccc(OCCCCc2cn(CCOCCOCCOc3ccc(-c4oc5ccccc5c(=O)c4OCc4ccccc4)cc3)nn2)cc1`, for which the Survival is 75%.

Take `Cc1ccc2oc(-c3ccc(OCCOCCOCCn4cc(CCCOc5ccc(-c6nc7ccccc7c(=O)[nH]6)cc5)nn4)cc3)cc(=O)c2c1`: the Survival was 72%.

On to `Cc1ccc(O)c(C(=O)/C=C/c2ccc(OCCCCc3cn(CCOCCOc4ccc(-c5cc(=O)c6ccccc6o5)cc4)nn3)cc2)c1`, for which the Survival was 60%.

Turning to `COc1cccc(COc2c(-c3ccc(OCCOCCn4cc(CCCOc5ccc6c(=O)cc(-c7ccccc7)oc6c5)nn4)cc3)oc3ccccc3c2=O)c1`, the Survival stood at 78%.

Consider `O=C(/C=C/c1ccc(OCCCCc2cn(CCOCCOc3ccc(-c4cc(=O)c5cc(F)ccc5o4)cc3)nn2)cc1)c1ccccc1O`, for which the Survival was 72%.

Regarding `C#CCOCCOc1ccc2c(=O)cc(-c3ccccc3)oc2c1`, the Survival was determined as 98%.

For `COc1cccc(COc2c(-c3ccc(OCCOCCn4cc(CN(Cc5ccccc5)Cc5cn(CCOCCOc6ccc(-c7oc8ccccc8c(=O)c7OCc7cccc(OC)c7)cc6)nn5)nn4)cc3)oc3ccccc3c2=O)c1`, the Survival is given as 80%.

In the case of `O=c1cc(-c2ccccc2)oc2cc(OCCOCCOCCn3cc(CN(Cc4cn(CCOCCOCCOc5ccc6c(=O)cc(-c7ccccc7)oc6c5)nn4)Cc4cn(CCOCCOCCOc5ccc6c(=O)cc(-c7ccccc7)oc6c5)nn4)nn3)ccc12`, the Survival was 77%.

For the compound `O=c1cc(-c2ccccc2)oc2cc(OCCOCCn3cc(CCCOc4ccc(-c5cc(=O)c6cc(F)ccc6o5)cc4)nn3)ccc12`, the Survival is listed as 111%.

Regarding `Cc1ccc2oc(-c3ccc(OCCOCCOCCn4cc(CCN5C(=O)c6ccccc6C5=O)nn4)cc3)cc(=O)c2c1`, the Survival came to 81%.

For the compound `Cc1ccc2oc(-c3ccc(OCCOCCOCCn4cc(CCCCOc5ccc(/C=C/C(=O)c6ccccc6O)cc5)nn4)cc3)cc(=O)c2c1`, the Survival is 61%.

Take `O=c1c(OCc2ccccc2)c(-c2cccc(OCCOCCn3cc(-c4ccc(-c5cn(CCOCCOc6cccc(-c7oc8ccccc8c(=O)c7OCc7ccccc7)c6)nn5)cc4)nn3)c2)oc2ccccc12`: the Survival came to 82%.

Take `COc1cccc(COc2c(-c3ccc(OCCOCCn4cc(CN(CCOc5ccc6c(=O)cc(-c7ccccc7)oc6c5)Cc5ccccc5)nn4)cc3)oc3ccccc3c2=O)c1`: the Survival turned out to be 79%.

For `O=c1cc(-c2ccccc2)oc2c(OCCn3cc(CNc4ccccc4)nn3)cccc12`, the Survival is 85%.

Turning to `COCOc1cc(OCc2ccccc2)c2c(=O)cc(-c3ccc(OCCCc4cn(CCOCCOc5ccc6c(=O)cc(-c7ccccc7)oc6c5)nn4)cc3)oc2c1`, the Survival is 54%.

In the case of `Cc1ccc(O)c(C(=O)/C=C/c2ccc(OCCCCc3cn(CCOCCOCCOc4ccc(-c5cc(=O)c6ccccc6o5)cc4)nn3)cc2)c1`, the Survival is on record as 70%.

For the compound `Cc1ccc2oc(-c3ccc(OCCOCCOCCn4cc(CN(Cc5ccccc5)Cc5cn(CCOCCOCCOc6ccc(-c7cc(=O)c8cc(C)ccc8o7)cc6)nn5)nn4)cc3)cc(=O)c2c1`, the Survival stood at 52%.

Take `O=c1cc(-c2ccccc2)oc2cc(OCCCc3cn(CCOCCOc4ccc(-c5cc(=O)c6cc(F)ccc6o5)cc4)nn3)ccc12`: the Survival was determined as 55%.

Turning to `CN(CCN(C)Cc1cn(CCOCCOc2ccc(-c3cc(=O)c4cc(F)ccc4o3)cc2)nn1)Cc1cn(CCOCCOc2ccc(-c3cc(=O)c4cc(F)ccc4o3)cc2)nn1`, the Survival is listed as 73%.

As for `Cc1ccc2oc(-c3ccc(OCCOCCOCCN=[N+]=[N-])cc3)cc(=O)c2c1`, the Survival is recorded as 84%.

`O=c1cc(-c2ccccc2)oc2cc(OCCCCc3cn(CCOCCOc4ccc(-c5oc6ccccc6c(=O)c5OCc5ccccc5)cc4)nn3)ccc12`: the Survival turned out to be 79%.

With `Cc1ccc2oc(-c3ccc(OCCOCCOCCn4cc(CCCCOc5ccc6c(=O)cc(-c7ccccc7)oc6c5)nn4)cc3)cc(=O)c2c1`, the Survival was found to be 51%.

Take `CCc1ccc(O)c(C(=O)/C=C/c2ccc(OCCCCc3cn(CCOCCOCCOc4ccc(-c5cc(=O)c6ccccc6o5)cc4)nn3)cc2)c1`: the Survival is reported as 60%.

On to `[N-]=[N+]=NCCOCCOc1ccc(-c2cc(=O)c3cc(F)ccc3o2)cc1`, for which the Survival is recorded as 90%.

Consider `O=c1cc(-c2ccccc2)oc2cc(OCCOCCn3cc(-c4cccc(-c5cn(CCOCCOc6ccc7oc(-c8ccccc8)cc(=O)c7c6)nn5)c4)nn3)ccc12`, for which the Survival worked out at 76%.

With `COCOc1cc(OCc2ccccc2)c2c(=O)cc(-c3ccc(OCCCc4cn(CCOCCOCCOc5ccc(-c6cc(=O)c7cc(C)ccc7o6)cc5)nn4)cc3)oc2c1`, the Survival is listed as 53%.

As to `O=c1cc(-c2ccccc2)oc2cc(OCCn3cc(-c4cccc(-c5cn(CCOc6ccc7occ(-c8ccccc8)c(=O)c7c6)nn5)c4)nn3)ccc12`, the Survival stood at 90%.

On to `O=C(/C=C/c1ccc(OCCCCc2cn(CCOCCOCCOc3ccc(-c4cc(=O)c5cc(F)ccc5o4)cc3)nn2)cc1)c1ccc(F)cc1O`, for which the Survival stood at 53%.

`O=c1c(OCc2ccccc2)c(-c2ccc(OCCOCCOCCn3cc(CN(Cc4ccccc4)Cc4cn(CCOCCOCCOc5ccc(-c6oc7ccccc7c(=O)c6OCc6ccccc6)cc5)nn4)nn3)cc2)oc2ccccc12`: the Survival was 87%.

For the compound `O=C1c2ccccc2C(=O)N1CCc1cn(CCOCCOc2ccc(-c3oc4ccccc4c(=O)c3OCc3ccccc3)cc2)nn1`, the Survival came to 57%.

With `O=c1c(OCc2ccccc2)c(-c2ccc(OCCOCCn3cc(CN(Cc4cn(CCOCCOc5ccc(-c6oc7ccccc7c(=O)c6OCc6ccccc6)cc5)nn4)Cc4cn(CCOCCOc5ccc(-c6oc7ccccc7c(=O)c6OCc6ccccc6)cc5)nn4)nn3)cc2)oc2ccccc12`, the Survival is 77%.

As to `Cc1ccc(C(=O)/C=C/c2ccc(OCCCCc3cn(CCOCCOc4ccc(-c5cc(=O)c6cc(F)ccc6o5)cc4)nn3)cc2)c(O)c1`, the Survival was determined as 71%.

`C#CCCCCOc1ccc2c(=O)cc(-c3ccccc3)oc2c1`: the Survival stood at 99%.

On to `O=C(/C=C/c1ccc(OCCCCc2cn(CCOCCOc3ccc4c(=O)cc(-c5ccccc5)oc4c3)nn2)cc1)c1ccc(F)cc1O`, for which the Survival came out at 64%.

In the case of `O=c1cc(-c2ccccc2)oc2cc(OCCOCCn3cc(CN4CCN(Cc5cn(CCOCCOc6ccc7oc(-c8ccccc8)cc(=O)c7c6)nn5)CC4)nn3)ccc12`, the Survival is 99%.

On to `COCOc1cc(OCc2ccccc2)c2c(=O)cc(-c3ccc(OCCCc4cn(CCOCCOCCOc5ccc(-c6cc(=O)c7ccccc7o6)cc5)nn4)cc3)oc2c1`, for which the Survival is given as 66%.

As for `O=Cc1ccc(OCCCCc2cn(CCOCCOc3cccc(-c4oc5ccccc5c(=O)c4OCc4ccccc4)c3)nn2)cc1`, the Survival is given as 82%.

Turning to `O=c1cc(-c2ccc(OCCOCCn3cc(CNc4ccccc4)nn3)cc2)oc2ccc(F)cc12`, the Survival was determined as 81%.

As for `COCOc1cc(OCc2ccccc2)c2c(=O)cc(-c3ccc(OCCCc4cn(CCOc5cccc6c(=O)cc(-c7ccccc7)oc56)nn4)cc3)oc2c1`, the Survival came out at 81%.

As for `Cc1ccc2oc(-c3ccc(OCCOCCOCCn4cc(CN(Cc5cn(CCOCCOCCOc6ccc(-c7cc(=O)c8cc(C)ccc8o7)cc6)nn5)Cc5cn(CCOCCOCCOc6ccc(-c7cc(=O)c8cc(C)ccc8o7)cc6)nn5)nn4)cc3)cc(=O)c2c1`, the Survival turned out to be 71%.

As to `CN(CCN(C)Cc1cn(CCOCCOc2ccc(-c3oc4ccccc4c(=O)c3OCc3ccccc3)cc2)nn1)Cc1cn(CCOCCOc2ccc(-c3oc4ccccc4c(=O)c3OCc3ccccc3)cc2)nn1`, the Survival worked out at 76%.

On to `COc1cccc(COc2c(-c3ccc(OCCOCCn4cc(CNc5ccccc5)nn4)cc3)oc3ccccc3c2=O)c1`, for which the Survival amounted to 89%.

As to `O=c1cc(-c2ccc(OCCCc3cn(CCOCCOCCOc4ccc5c(=O)cc(-c6ccccc6)oc5c4)nn3)cc2)oc2cc(F)ccc12`, the Survival came out at 52%.

For `COc1cccc(COc2c(-c3ccc(OCCCCc4cn(CCOCCOc5ccc(-c6oc7ccccc7c(=O)c6OCc6ccccc6)cc5)nn4)cc3)oc3ccccc3c2=O)c1`, the Survival is 68%.

Regarding `COc1cccc(COc2c(-c3ccc(OCCOCCn4cc(CCCOc5ccc(-c6cc(=O)c7ccc(F)cc7o6)cc5)nn4)cc3)oc3ccccc3c2=O)c1`, the Survival is given as 61%.

Turning to `CN(CCN(C)Cc1cn(CCOCCOCCOc2ccc(-c3cc(=O)c4ccccc4o3)cc2)nn1)Cc1cn(CCOCCOCCOc2ccc(-c3cc(=O)c4ccccc4o3)cc2)nn1`, the Survival is given as 71%.

For the compound `[N-]=[N+]=NCCOc1ccc2c(=O)cc(-c3ccccc3)oc2c1`, the Survival was 79%.

With `O=c1cc(-c2ccc(OCCCc3cn(CCOc4cccc5c(=O)cc(-c6ccccc6)oc45)nn3)cc2)oc2cc(F)ccc12`, the Survival was 77%.

With `O=c1c(OCc2ccccc2)c(-c2ccc(OCCOCCOCCn3cc(CNc4ccccc4)nn3)cc2)oc2ccccc12`, the Survival is 87%.

`O=c1[nH]c(-c2ccc(OCCCc3cn(CCOCCOc4ccc(-c5cc(=O)c6ccccc6o5)cc4)nn3)cc2)nc2ccccc12`: the Survival was 58%.

The record behind these values is ChEMBL document CHEMBL4257575, “Discovery of Novel Flavonoid Dimers To Reverse Multidrug Resistance Protein 1 (MRP1, ABCC1) Mediated Drug Resistance in Cancers Using a High Throughput Platform with "Click Chemistry"” (J Med Chem, 2018).
